# In the library only some 2.2% were active in any assay of this set; here they are far more common.
# MT1-MMP act inh: blockers of MT1-MMP proenzyme processing, primary screen, HT1080 RFP-PRO-GFP cells, GFP/RFP fluorescence | 360,000 tested, 0.061% active | Matrix metalloproteinase-14 (Homo sapiens), P50281 | GFP/RFP ratio change, % at 20 µM | GFP/RFP ratio fluorescence, overnight; percent of plate control window, DMSO zero | AID 651647, 2012;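 active = GFP/RFP ratio change of at least 30% with cell ATP level not reduced by more than half and red fluorescence within 50% of control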
#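 system = RFP-PRO-GFP reporter HT1080 cells | dosing = 20 µM single dose, 1% DMSO | timing = overnight cell settling, then overnight compound exposure, 37 °C, 5% CO2 | read-out basis = GFP/RFP fluorescence ratio | controls = DMSO and RFP-L50D-GFP cell wells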
# Tn7 DDE FP: inhibitors of Tn7 peptide binding to fibrin DD(E), primary screen, biochemical, fluorescence polarization, human fibrin, Tn7 probe | Fibrinogen beta chain (Homo sapiens), P02675 | FP displacement of FITC-Tn7 peptide from fibrin DD(E); 0% = median of compound wells per plate | inhibition, % at 8.3 µM | 370,000 tested, 0.13% active | AID 720508, 2013;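 active = inhibition above the mean of compounds falling within the control limits plus 3 SD of them, cut at about 14% in these data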;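 note: 0% = plate median of compound wells and 100% = 10 µM Aha-Tn7 peptide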
# Target sequence (P02675 whole entry, looked up): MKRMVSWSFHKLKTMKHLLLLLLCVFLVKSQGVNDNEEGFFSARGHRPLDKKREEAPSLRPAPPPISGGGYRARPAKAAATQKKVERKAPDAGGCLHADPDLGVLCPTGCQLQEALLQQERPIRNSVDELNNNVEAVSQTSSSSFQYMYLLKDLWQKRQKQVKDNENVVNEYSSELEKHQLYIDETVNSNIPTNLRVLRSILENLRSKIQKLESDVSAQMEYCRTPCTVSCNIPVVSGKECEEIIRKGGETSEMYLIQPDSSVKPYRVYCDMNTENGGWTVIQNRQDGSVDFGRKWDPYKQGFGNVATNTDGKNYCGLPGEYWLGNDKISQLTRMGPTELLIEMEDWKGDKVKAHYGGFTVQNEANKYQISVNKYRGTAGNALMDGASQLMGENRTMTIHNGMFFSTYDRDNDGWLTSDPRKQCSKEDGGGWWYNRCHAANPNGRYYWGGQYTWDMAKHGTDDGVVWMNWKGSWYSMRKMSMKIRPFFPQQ
#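 Assay system: Human fibrin DD(E) protein | Medium: Tris buffer with calcium and detergent, pH 7.8 | Reagent: 0.1 µM fluorescent Tn7 | Compound dosing: Single point at 8.3 µM | Times: 10 min preincubation, 3 h with tracer, room temperature | Detection: Fluorescence polarization of the labelled Tn7 tracer | Controls: Aha-Tn7 high control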
# Tn6 DDE FP: inhibitors of Tn6 peptide binding to fibrin DD(E), primary screen, biochemical, fluorescence polarization, human fibrin, Tn6 probe; Fibrinogen beta chain (Homo sapiens), P02675; Fibrin DD(E) TRITC-Tn6 fluorescence polarization displacement; inhibition, % at 8.3 µM; 370,000 tested, 0.21% active; AID 720509, 2013;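 active = inhibition above a per-campaign cutoff: mean of compounds within control limits plus 3 SD, cut at about 15% in these data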;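 note: 0% = median of all compound wells on the plate and 100% = blocking peptide control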
# Neddylation inh: inhibitors of cullin neddylation, primary screen, biochemical, TR-FRET, uHTS, NAE and Ubc12; 360,000 tested, 0.58% active; AID 651699, 2012; NEDD8-conjugating enzyme Ubc12 (Homo sapiens) + NEDD8-activating enzyme E1 regulatory …; calls only at 25 µM; in the data active = inhibition above about 36%
# SKN-1 inh: suppressors of acrylamide-induced Pgst-4::GFP reporter in worms, primary screen, SKN-1 inhibitor project, whole organism, uHTS, GFP/RFP fluorescence ratio, strain VP596. C. elegans VP596 Pgst-4::GFP/RFP ratio, 24 h. 360,000 tested, 0.49% active. inhibition, % at 21.8 µM;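 active = interference check ratio from 0.5 to 1.5 plus GFP to RFP signal ratio inhibition reaching or exceeding a fixed threshold, cut at about 30% in these data, passing the limit was not always enough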
# proKLK7 act: proKLK7 zymogen activators, primary screen, biochemical, fluorescence intensity. AID 652039, 2013. purified proKLK7, EDANS-DABCYL substrate fluorescence; 100% is mature enzyme control, 0% vehicle. activation, % at 7 µM. 370,000 tested, 0.9% active. Kallikrein-7 (Homo sapiens), P49862;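 active = activation above the mean of all tested compounds plus 3 SD, computed per campaign excluding outliers beyond control limits, cut at about 13% in these data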
# Target sequence (P49862 whole entry, looked up): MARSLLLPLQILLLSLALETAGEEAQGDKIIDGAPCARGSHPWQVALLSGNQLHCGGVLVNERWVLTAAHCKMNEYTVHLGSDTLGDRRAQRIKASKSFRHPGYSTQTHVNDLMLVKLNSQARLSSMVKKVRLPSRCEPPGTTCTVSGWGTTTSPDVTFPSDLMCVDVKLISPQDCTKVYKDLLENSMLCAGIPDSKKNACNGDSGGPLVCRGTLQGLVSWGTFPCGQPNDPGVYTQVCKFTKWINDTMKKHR
# KLK7 act conf: proKLK7 zymogen activators, confirmation, biochemical, fluorescence intensity, triplicate; shares compounds with proKLK7 act; purified proKLK7, EDANS-DABCYL substrate fluorescence; scaled: vehicle 0, mature enzyme 100; activation, % at 7 µM; 3,200 tested, 68% active; AID 686949, 2013;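 active = activation, as change over the incubation, above the mean of all tested compounds plus 3 SD, cut at about 13% in these data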
# EDANS interfere: EDANS-DABCYL substrate optical interference, artefact control for kallikrein-7 zymogen activator project, biochemical, fluorescence intensity, high throughput | shares compounds with proKLK7 act | no enzyme, 4 h; solvent 0%, active enzyme control 100% | activation, % at 7 µM | 3,200 tested, 80% active | AID 686952, 2013;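 active = activation above the all-compound mean plus 3 SD, ignoring values outside control-based bounds, cut at about 4.8% in these data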;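 note: value is the 4 h activation minus the activation read at time zero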
# K7 EDANS ctr: optically interferes with EDANS-DABCYL fluorescence, kallikrein-7 activator counter-screen | EDANS-DABCYL peptide fluorescence interference, no enzyme | 250 tested, 20% active | shares compounds with proKLK7 act | EC50, µM;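 active = compounds that raise the fluorescence signal in this interference counterscreen, with EC50 at or below 10 µM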;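 note: intact quenched peptide substrate alone read at 355 nm excitation and 520 nm emission; signal is fluorescence gain from T0 to T4 after four hours at room temperature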
# The depositor's hits bear a star; i = inactive; x = no result shown.
SMILES,MT1-MMP act inh,Tn7 DDE FP,Tn6 DDE FP,Neddylation inh,SKN-1 inh,proKLK7 act,KLK7 act conf,EDANS interfere,others
O=c1c(-c2ccc(O)cc2)coc2c([C@@H]3O[C@H](CO)[C@@H](O)[C@H](O)[C@H]3O)c(O)ccc12,-3.3,-5.5,-3.2,x,10.3,12.2,x,x,
Cc1cc(F)cc(-c2cc(C(=O)NCc3cccc(Cl)c3)[nH]n2)c1,0.7,0.9,-4.6,i,10.9,-0.2,x,x,
COc1cc(C2C3CN(C)CC=C3C(C#N)=C(N)C2(C#N)C#N)ccc1OC(C)C (stereo not drawn),-58.1,-4.7,0.6,i,-7.8,0.8,x,x,
CC1CCc2[nH]c3ccc(C(=O)NCCCOC(C)C)cc3c2C1 (stereo not drawn),2.5,-14.4,-0.1,i,-0.4,13.6*,11.6,11.5*,
COC(=O)C1=C(C)NC(C)=C(C(=O)OC)C1/C=C/c1ccccc1,13.0,3.7,6.1,x,14.1,-0.5,x,x,
Nc1ccc2c(C(F)(F)F)cc(C(F)(F)F)nc2n1,-0.1,7.9,3.0,x,-9.0,38.1*,46.9*,42.2*,
COc1cc(-c2ccc3oc(-c4cccc(C)c4)c(C#CC4(O)CCCCC4)c3c2)cc(OC)c1OC,1.7,-4.1,-2.6,x,-12.2,83.1*,-9.1,1.8,
CC1CCCN(CCCNC(=O)c2cc3c(s2)-c2ccccc2OC3)C1 (stereo not drawn),0.0,2.8,3.9,i,-4.4,43.3*,63.0*,78.2*,
COc1cccc2[nH]c3c(=O)n(CCN(C)C)cnc3c12,5.6,0.4,-5.0,x,-18.7,49.2*,14.6*,13.8*,
N#Cc1ccccc1S(=O)(=O)N1CCN(CC(O)CN2CCOCC2)CC1 (stereo not drawn),1.0,0.2,2.8,i,-3.5,-0.8,x,x,
C=CCn1c(=O)c(C#N)cc2c(=O)n3ccccc3nc21,-0.5,5.3,-0.8,x,10.8,38.5*,67.4*,82.8*,
COc1cccc(OC(C)c2ccnc3nc(/N=C/N(C)C)nn23)c1 (stereo not drawn),1.7,-0.5,0.8,x,-4.6,2.5,x,x,
COc1ccc(C(=O)Nc2ccc(NC(=O)c3ccco3)c(Cl)c2)cc1OC,-0.7,2.7,-3.8,i,16.9,15.7*,1.6,3.8,
COCC1CCN(C(=O)c2cc(COc3ccc(F)cc3Cl)on2)C1 (stereo not drawn),-0.7,-1.8,-0.4,i,18.2,0.2,x,x,
CN(c1ccc(OCC(=O)Nc2ccc(S(N)(=O)=O)cc2)cc1)S(=O)(=O)c1ccc(F)cc1,1.8,-1.4,-6.9,i,2.0,0.2,x,x,
c1csc(CNc2nc(Oc3ccncc3)c3sccc3n2)c1,8.9,1.0,-6.2,x,13.0,17.1*,5.1,11.7*,
CN1CCSc2ccc(C(=O)NCc3ccccc3)cc21,0.8,12.3,-0.7,x,11.4,42.9*,5.8,24.1*,
CN1CCN(c2ccc(-c3ccc4ccccc4n3)cc2)CC1,0.0,-2.5,2.5,x,20.6,28.3*,-4.3,-10.1,
Cc1ccc2nc3c(cc(C(=O)NCC4CCCO4)c(=N)n3CCCOC(C)C)c(=O)n2c1 (stereo not drawn),4.1,-8.8,-6.2,i,8.1,106.0*,44.8*,44.1*,
CCN(CC)S(=O)(=O)c1cccc(C(=O)Nc2cc3oc4ccccc4c3cc2OC)c1,3.8,4.6,-2.2,i,4.6,-0.3,x,x,
O=C(Nc1ccc(F)cc1)Nc1c(-c2ccc(F)cc2)nc2ncccn12,x,-2.7,0.9,x,x,14.7*,4.6,5.1*,
Cc1ccc(NNC(=O)c2c(C)noc2C)cc1Cl,1.9,-6.2,-3.6,i,-7.3,0.8,x,x,
CCOC(=O)/C=c1\s/c(=C\c2c(OCC)ccc3ccccc23)c(=O)n1CC(=O)NCC1CCCO1 (stereo not drawn),-20.6,3.1,-16.8,i,-15.5,-4.2,x,x,
Cc1nc(-c2cccs2)sc1C(=O)NN,0.0,4.7,7.6,i,-2.8,-5.5,x,x,
c1ccc(Cc2c[nH]c3ccccc23)cc1,-4.9,6.0,-3.2,i,8.7,-0.4,x,x,
SMILES,MT1-MMP act inh,Tn7 DDE FP,Tn6 DDE FP,Neddylation inh,SKN-1 inh,proKLK7 act,KLK7 act conf,EDANS interfere,others
COc1cc(C(=O)Nc2cccc(NC(=O)c3ccccc3)c2)cc(OC)c1OC,9.2,2.4,-0.4,i,12.1,0.0,x,x,
O=c1oc2ccccc2c(NC2CCCCC2)c1NS(=O)(=O)c1ccc(F)cc1,0.5,-1.1,5.5,i,13.1,-0.7,x,x,
CCC(CC)C(=O)N(C)c1c(C)nc2c(OCc3cccc(OC)c3)cccn12,-3.2,6.5,0.8,i,12.7,0.5,x,x,
O=C(COc1ccc2oc(-c3ccco3)cc(=O)c2c1)N1CCCCC1,3.5,-2.4,3.1,x,9.4,60.7*,59.5*,59.5*,
Cc1ccc2nc3c(cc(C(=O)NC4CCCC4)c(=N)n3C3CCCCC3)c(=O)n2c1,3.2,-8.1,1.0,x,13.5,-3.8,x,x,
CC[C@@H](NS(=O)(=O)c1ccc(C)cc1)C(=O)Oc1ccc2c3c(c(=O)oc2c1)CCC3,-2.0,1.9,-3.3,x,-4.1,240.8*,534.3*,472.8*,
CCN(CC)CCn1cnc2c([nH]c3cccc(OC)c32)c1=O,1.1,-4.5,5.2,x,-10.1,67.3*,27.9*,30.9*,
COc1ccc(OC)c(/C=N/NC(=O)CN2CCSCC2)c1,1.1,-2.7,3.5,x,10.1,24.4*,56.0*,46.8*,K7 EDANS ctr=i
COc1ccc2nc(/N=C(\N)NC(=O)C(C)(C)C)nc(C)c2c1,2.4,4.4,-2.8,x,13.1,5.7,x,x,
C[C@@H]1ON(C)[C@H]2C[C@H]3c4[nH]c5cccc(-c6cccc(F)c6)c5c4CCN3C(=O)[C@@H]12,x,-5.1,6.5,x,x,-16.6,x,x,
